For assay [1], the system named is K562. Briefly: Cell cycle arrest in human K562 cells assessed as accumulation at G1-phase at 5 uM after 48 hrs by propidium iodide staining based flow cytometry (reference value: 27.5%). In kind it is functional. (In general: A flow cytometer gives signals particle by particle.)
For assay [2], the system named is K562. Kind of assay: Cell cycle arrest in human K562 cells assessed as accumulation at G1/S-phase at 5 uM after 48 hrs by propidium iodide staining based flow cytometry (reference value: 21.8%). Type of assay: functional.
Assay [3] deals with K562. Kind of assay: Downregulation of MMP2 protein expression in human K562 cells assessed as MMP2 negative population at 10 uM after 48 hrs by FITC staining based flow cytometry (reference value: 1.6%).
Assay [4] deals with K562. Kind of assay: Downregulation of MMP2 protein expression in human K562 cells assessed as MMP2 negative population at 2.5 uM after 48 hrs by FITC staining based flow cytometry (reference value: 1.6%).
The test system of the next assay is A549. Briefly: Cytotoxicity against human A549 cells assessed as reduction in cell viability after 48 hrs by MTT assay. Type of assay: functional, cell-based. As to conditions: A549, 48 h. In a few lines: (§1)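 A549, MDA-MB-231, K562, U937 and PBMC (PBMC from healthy donors) seeded at 1×10^3 cells/well and left 24 h, then exposed to compounds for 48 h at 37 °C, 5% CO2. Adherent lines were grown in DMEM, the others in RPMI-1640 with 10% heat-inactivated FBS. MTT read-out; viability expressed as % of untreated control. IC50 taken as the concentration giving 50% viability loss.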
Background: Formazan colour is commonly taken as a measure of viable cells.

The target in another assay is T1, Interstitial collagenase (Homo sapiens, UniProt P03956).
T1 sequence (P03956 whole entry): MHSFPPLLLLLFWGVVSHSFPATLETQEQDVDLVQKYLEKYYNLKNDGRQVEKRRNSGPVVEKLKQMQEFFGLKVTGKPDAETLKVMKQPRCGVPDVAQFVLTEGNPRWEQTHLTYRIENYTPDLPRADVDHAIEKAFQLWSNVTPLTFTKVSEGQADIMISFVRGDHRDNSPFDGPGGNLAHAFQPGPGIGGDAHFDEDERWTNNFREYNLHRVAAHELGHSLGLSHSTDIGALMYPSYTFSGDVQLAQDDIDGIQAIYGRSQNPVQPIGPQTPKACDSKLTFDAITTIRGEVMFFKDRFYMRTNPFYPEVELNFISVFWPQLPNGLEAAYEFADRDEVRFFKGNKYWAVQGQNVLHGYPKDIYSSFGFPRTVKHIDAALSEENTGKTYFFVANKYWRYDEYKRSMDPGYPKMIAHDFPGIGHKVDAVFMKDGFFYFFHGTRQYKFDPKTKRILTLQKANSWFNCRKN
Briefly: Inhibition of recombinant human MMP1 (Phe100 to Gln268 residues) using Ac-Pro-Leu-Gly-S-Leu-Leu-Gly-OEt as substrate after 1 hr measured at 1 min time interval for 30 mins by microplate photometric method. In a few lines:
(§2)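 Commercial MMP kits; compound preincubated with enzyme before chromogenic substrate was added. Reactions at 37 °C for 1 h, with at least six inhibitor concentrations in triplicate. Absorbance at 410 nm read every 1 min for 30 min. NNGH used as reference inhibitor. IC50 taken from semi-logarithmic dose-response plots.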

The test system of another assay is U-937. Kind of assay: Cytotoxicity against human U937 cells assessed as reduction in cell viability after 48 hrs by MTT assay. As to conditions: U-937, 48 h. In kind it is functional, cell-based. An outline of the steps:
as §1

In the next assay the test system is PBMC. Briefly: Cytotoxicity against human PBMC assessed as reduction in cell viability after 48 hrs by MTT assay. In kind it is cell-based. An outline of the steps:
as §1

Assay [5] deals with K562. Kind of assay: Cell cycle arrest in human K562 cells assessed as accumulation at G2/M-phase at 2.5 uM after 24 hrs by propidium iodide staining based flow cytometry (reference value: 35.3%).
The subject of assay [6] is K562. Kind of assay: Cell cycle arrest in human K562 cells assessed as accumulation at sub-G1 phase at 10 uM after 48 hrs by propidium iodide staining based flow cytometry (reference value: 1%). Type of assay: functional.
Assay [7] deals with K562. Kind of assay: Induction of apoptosis in human K562 cells assessed as live cells at 2.5 uM after 48 hrs by Annexin V-FITC/propidium iodide staining based flow cytometry (reference value: 90.1%). In kind it is functional.
Assay [8] has as its system K562. Briefly: Cell cycle arrest in human K562 cells assessed as accumulation at sub-G1 phase at 5 uM after 24 hrs by propidium iodide staining based flow cytometry (reference value: 1%).
Assay [9] has as its system K562. Kind of assay: Induction of apoptosis in human K562 cells assessed as necrotic cells at 10 uM after 48 hrs by Annexin V-FITC/propidium iodide staining based flow cytometry (reference value: 0%). In kind it is functional.
In assay [10] the test system is K562. Kind of assay: Cell cycle arrest in human K562 cells assessed as accumulation at G1/S-phase at 2.5 uM after 24 hrs by propidium iodide staining based flow cytometry (reference value: 21.8%).
In assay [11] the test system is K562. Briefly: Induction of apoptosis in human K562 cells assessed as early apoptotic cells at 2.5 uM after 48 hrs by Annexin V-FITC/propidium iodide staining based flow cytometry (reference value: 9.6%). In kind it is functional.
In assay [12] the test system is K562. Kind of assay: Downregulation of MMP2 protein expression in human K562 cells assessed as MMP2 positive population at 2.5 uM after 48 hrs by FITC staining based flow cytometry (reference value: 98.4%).
Assay [13] concerns K562. Briefly: Cell cycle arrest in human K562 cells assessed as accumulation at G1/S-phase at 10 uM after 24 hrs by propidium iodide staining based flow cytometry (reference value: 21.8%).
The test system of assay [14] is K562. Briefly: Cell cycle arrest in human K562 cells assessed as accumulation at G2/M-phase at 10 uM after 24 hrs by propidium iodide staining based flow cytometry (reference value: 35.3%).
The test system of assay [15] is K562. Kind of assay: Induction of apoptosis in human K562 cells assessed as late apoptotic cells at 5 uM after 48 hrs by Annexin V-FITC/propidium iodide staining based flow cytometry (reference value: 0.3%). Type of assay: functional.
Assay [16] has as its system K562. Briefly: Downregulation of MMP2 protein expression in human K562 cells up to 10 uM after 48 hrs by Western blot method. In kind it is functional, cell-based. In a few lines: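 K562 cells (~2×10^6) grown 48 h, then treated. Lysed on ice in Tris-HCl pH 7.5 buffer with CHAPS and glycerol. 50 µg protein run on 12% SDS-PAGE (15% for β-tubulin) and blotted to PVDF. Probed with anti-MMP-2 and anti-β-tubulin (1:1000) overnight at 4 °C, then ALKP secondary antibody and DAB development. Band intensity normalised to β-tubulin; mean ± SD.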
For orientation: A western blot detects proteins with antibodies after separation by electrophoresis.

The next assay addresses Neutrophil collagenase (Homo sapiens, UniProt P22894). Briefly: Inhibition of recombinant human MMP8 (Phe99 to Gln269 residues) expressed in Escherichia coli using Ac-Pro-Leu-Gly-S-Leu-Leu-Gly-OEt as substrate after 1 hr measured at 1 min time interval for 30 mins by microplate photometric method. An outline of the steps:
as §2

For assay [17], the system named is K562. Briefly: Induction of apoptosis in human K562 cells assessed as necrotic cells at 5 uM after 48 hrs by Annexin V-FITC/propidium iodide staining based flow cytometry (reference value: 0%). In kind it is functional.

Drawing on ChEMBL document CHEMBL4130487, “A pentanoic acid derivative targeting matrix metalloproteinase-2 (MMP-2) induces apoptosis in a chronic myeloid leukemia cell line” (Eur J Med Chem, 2017), this text covers Activity and IC50 for one compound.

Calls of active or inactive are those of the source. The calls are words filed in the database; no cut-off is given here.

Chain of Neutrophil collagenase (P22894 whole entry): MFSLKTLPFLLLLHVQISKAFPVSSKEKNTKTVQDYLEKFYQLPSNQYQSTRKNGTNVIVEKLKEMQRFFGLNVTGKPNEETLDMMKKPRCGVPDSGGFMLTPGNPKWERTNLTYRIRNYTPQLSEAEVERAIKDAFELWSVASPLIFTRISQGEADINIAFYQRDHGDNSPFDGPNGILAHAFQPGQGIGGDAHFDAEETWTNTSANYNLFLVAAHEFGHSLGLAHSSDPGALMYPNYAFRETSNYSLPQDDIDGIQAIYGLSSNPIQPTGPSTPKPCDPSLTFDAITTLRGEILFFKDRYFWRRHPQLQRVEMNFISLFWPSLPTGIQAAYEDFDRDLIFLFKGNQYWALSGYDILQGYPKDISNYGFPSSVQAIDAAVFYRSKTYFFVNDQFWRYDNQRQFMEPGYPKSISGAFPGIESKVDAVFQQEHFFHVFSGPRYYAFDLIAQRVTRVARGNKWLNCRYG

Broadly, the IC50 is the point on the concentration scale where inhibition reaches its midpoint. Regarding `CCCCCNC(=O)CC[C@H](NS(=O)(=O)c1ccc([N+](=O)[O-])cc1)C(=O)O`, the Activity with K562 [1] turned out to be 33.4%; in the assay on K562 [2], 19.6%; in the assay on K562 [3] it was 84.4%; in the assay on K562 [4] it was 73.7%; in the assay with K562 [5] it was 36%; with K562 [6], 4.6%. The Activity was found to be 73.5% in the assay on K562 [7]; 2.4% with K562 [8]; 0.4% in the assay with K562 [9]; 20% in the assay on K562 [10]; 14.3% in the assay with K562 [11]; 26.3% in the assay on K562 [12]. For the same compound, the Activity came to 14% in the assay with K562 [13], 23.1% in the assay on K562 [14], 8.5% with K562 [15] and 0.1% with K562 [17]. Further, the IC50 was 206 µM with A549; over 500 µM at Interstitial collagenase; 32.1 µM with U-937; over 1000 µM in the assay with PBMC; over 500 µM at Neutrophil collagenase. Also, in the assay on K562 [16], the outcome was Active.
